An excerpt weighted towards active compounds, which were near 27% of everything screened.
Cav3 T inh – Cav3.2 calcium influx blockers – cell-based, Fluo-4 calcium fluorescence, FDSS, MLSMR library, primary screen; B-score at 10 µM; 100,000 compounds, 4% hits; Cav3.2-expressing cells; active compounds read low; Voltage-dependent T-type calcium channel subunit alpha-1H (Homo sapiens), O95180;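 active = single-dose well whose peak fluorescence ratio is a statistical outlier from its plate by either plate-standardised score or position-corrected B-score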
CYP2C19 act – human CYP2C19 activators, primary screen, biochemical, luminescence. Cytochrome P450 2C19 (Homo sapiens), P33261. recombinant CYP2C19, luciferin-H EGE luminescence; active compounds read high; 0 = fully inhibited enzyme, 1 = untreated enzyme. activation factor at 5 µM. 96,000 tested, under 10 active. AID 1025, 2008;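 active = activation factor of at least 2 at 5 µM in the primary screen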;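 also: 0 = wells with 2.5 mM tranylcypromine and 1 = vehicle-only wells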
Target sequence (P33261 whole entry, looked up): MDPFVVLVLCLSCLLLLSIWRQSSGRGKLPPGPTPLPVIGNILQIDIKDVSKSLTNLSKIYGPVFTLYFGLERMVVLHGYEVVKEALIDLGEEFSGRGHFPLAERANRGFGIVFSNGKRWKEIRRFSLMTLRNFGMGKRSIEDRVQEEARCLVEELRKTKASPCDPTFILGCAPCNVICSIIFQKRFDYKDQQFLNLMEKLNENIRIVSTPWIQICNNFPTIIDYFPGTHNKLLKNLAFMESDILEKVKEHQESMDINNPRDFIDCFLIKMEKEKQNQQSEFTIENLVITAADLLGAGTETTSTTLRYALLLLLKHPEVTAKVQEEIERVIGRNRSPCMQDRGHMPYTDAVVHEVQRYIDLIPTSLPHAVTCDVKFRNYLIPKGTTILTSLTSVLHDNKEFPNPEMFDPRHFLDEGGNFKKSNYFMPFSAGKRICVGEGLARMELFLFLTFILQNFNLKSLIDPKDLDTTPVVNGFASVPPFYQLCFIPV
CYP2C9 act – human CYP2C9 activators, primary screen, biochemical, luminescence; Cytochrome P450 2C9 (Homo sapiens), P11712; activation factor at 5 µM; 96,000 compounds, 1.4% hits; AID 1024, 2008; recombinant CYP2C9, luciferin-H conversion; active compounds read high; factor 1 = untreated enzyme, 0 = blocked;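 active = activation factor of 2 or more for CYP2C9 at a 5 µM dose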;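 also: 0 = sulfaphenazole-blocked wells and 1 = vehicle-only wells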
Rev-RRE block – HIV-1 Rev-RRE binding inhibitors, primary screen, biochemical, FRET, protein-RNA interaction | P05866 | Rev peptide-RRE RNA binding | inhibition, % at 8 µM | 97,000 compounds, 0.79% hits;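 active = inhibition above the screen-wide mean plus 3 SD, cut at about 35% in these data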;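 also: 0% = median DMSO wells and 100% = median Neomycin B control wells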
Target sequence (P05866 whole entry, looked up): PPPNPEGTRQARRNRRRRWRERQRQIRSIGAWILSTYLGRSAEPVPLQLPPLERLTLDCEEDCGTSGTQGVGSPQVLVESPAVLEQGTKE
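Test system: Cy5-tagged RRE RNA duplex with fluorescein-tagged Rev peptide | Read-out: % inhibition of FRET ratio versus controls | Probe or stimulus: Labelled Rev peptide | Incubation: 5 min RNA-compound premix plus 15 min binding step, 25 °C | Technique: FRET fluorescence readout | Benchmarks: DMSO low control, neomycin B high control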
CYP2C19 inh – blockers of cytochrome P450 2C19 activity – biochemical, luminescence, ADME assay, primary screen | CYP2C19 Supersomes, luciferin-H EGE luminescence, 30 min | inhibition, % at 5 µM | 96,000 compounds, 21% hits | AID 778, 2007;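 active = CYP2C19 inhibition above a set limit at 5 µM in the primary screen, cut at about 50% in these data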;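 also: plate controls were negative control wells for no effect and 2.5 mM tranylcypromine positive control for full effect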
CYP2C9 inhib – blockers of cytochrome P450 2C9 activity – biochemical, luminescence, ADME assay, primary screen; P11712; CYP2C9 Supersomes, luciferin-H conversion; inhibition, % at 5 µM; 96,000 compounds, 20% hits; AID 777, 2007;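 active = blocking of liver enzyme CYP2C9 beyond about 50% at 5 µM, limit read from the data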
Active calls of the source: *; nt = not tested or not shown.

SMILES	Cav3 T inh	CYP2C19 act	CYP2C9 act	Rev-RRE block	CYP2C19 inh	CYP2C9 inhib
CCCOc1ccc(C(C)(O)CN2CCOCC2)cc1 (stereo unspecified)	nt	0.5	0.6	0	54*	44
CCCCn1c(SCC(=O)NC(C)CC)nc2ccc(N3CCOCC3)cc2c1=O (stereo unspecified)	nt	0.7	0.4	-4	28	60*
CCOC(=O)C1=C(CSc2nc(CC)c(C)cc2C#N)OC(N)=C(C#N)C1c1ccccc1 (stereo unspecified)	nt	0.5	0.3	18	49	68*
O=C(c1csc2c1CCCC2)N1CCN(c2ncccn2)CC1	0.22	0.3	0.2	9	65*	82*
CCOn1c(=O)c(=O)n(OCc2ccccc2)c2ccccc21	0.052	0.6	1.2	1	41	-15
O=C(O)c1ccc(-n2nnnc2Oc2cccc3cccnc23)cc1	0.4	1.1	1	7	-12	-2
Cc1ccccc1C(=O)N1CCN(c2ccccn2)CC1	0.46	nt	nt	0	nt	nt
O=C(CCc1n[nH]c(=O)[nH]c1=O)N1CCOCC1	0.082	1.1	1	4	-7	-2
CCc1ccc(NC(=O)Cn2c(=O)oc3cc(S(=O)(=O)N4CCOCC4)ccc32)cc1	0.37	1.2	1.1	4	-17	-13
Cc1ccc(C(=O)c2c(C)oc3c2C(=O)C(=O)c2ccccc2-3)cc1	-3.9	0.4	0.4	10	63*	56*
CC1(C)NC(=O)N(CCCOc2ccccc2Br)C1=O	0.66	0.1	0.4	2	89*	57*
CCCCCCNC(=O)CC(c1ccccc1)c1cc(Br)ccc1O (stereo unspecified)	-5.9*	nt	nt	11	nt	nt
COc1ccc(C2C=C(c3ccc(Cl)cc3)Nc3nc(NC(C)=O)nn32)cc1 (stereo unspecified)	nt	1.2	1.1	78*	-16	-14
Brc1ccc(/C=C/C=N/Nc2nc3ccccc3s2)cc1	0.64	1	1	14	5	-2
Cc1ccccc1Cn1c2ccccc2c2cnn(CC(=O)N3CCN(c4ccccc4)CC3)c(=O)c21	-3.6	0.4	0.6	-6	62*	37
c1ccc(-c2csc3nnc(SCc4ccc5c(c4)OCO5)n23)cc1	-1.8	0.1	0.1	8	92*	92*
COc1ccc(-c2nn3c(C4CCCCC4)nnc3s2)cc1OC	-0.19	0.3	0.4	4	74*	64*
CCOC(=O)COc1nc(Nc2ccccc2C)nc(N(C)C)n1	0.86	0.6	0.6	nt	35	36
CC(C)Oc1ccc(C(=O)N(Cc2ccco2)C2CCS(=O)(=O)C2)cc1 (stereo unspecified)	0.69	0.9	1	6	7	-1
O=C(Nc1ccc(F)cc1F)N1CCN(c2ncccn2)CC1	0.25	0.3	0.9	nt	70*	14
Cc1ccc(S(=O)(=O)N/N=C\C=C\c2ccccc2)cc1	-2.3	0.8	0.2	-1	17	84*
Cc1ccc(Cn2c(N)c(S(=O)(=O)c3cccs3)c3nc4ccccc4nc32)cc1	0.018	1	0.9	-2	-2	9
COc1cc(CC2COC(c3ccc(O)c(OC)c3)C2COC(C)=O)ccc1O (stereo unspecified)	-0.22	nt	nt	nt	nt	nt
COc1ncccc1-c1nnn(-c2ccc(Cl)nc2)n1	0.56	nt	nt	nt	nt	nt
COc1ccccc1-n1cnnc1SCC(=O)N1CCN(S(=O)(=O)c2ccccc2)CC1	0.3	0.4	1	2	60*	3
SMILES	Cav3 T inh	CYP2C19 act	CYP2C9 act	Rev-RRE block	CYP2C19 inh	CYP2C9 inhib
COCCCNC(=O)CN1C(=O)CSc2ncccc21	-0.35	0.7	1.1	nt	30	-5
CCOC(=O)C1CCCN(S(=O)(=O)Cc2ccccc2)C1 (stereo unspecified)	0.94	0.8	0.9	1	20	10
CCC(=O)OC1=C2C(=Nc3c(c(=O)n(C)c(=O)n3C)C2c2ccccc2)c2ccccc21 (stereo unspecified)	nt	nt	nt	16	nt	nt
CC(Nc1ccc(Br)cn1)c1cc(Cl)ccc1O (stereo unspecified)	nt	0.2	0.1	3	82*	86*
CS(=O)(=O)N1CCC(C(=O)Nc2ccc(Br)cc2F)CC1	-2.2	1	1.1	2	-1	-8
Cc1ccc(-c2cc(C(F)F)n3ncc(C(=O)N4CCN(c5cccc(C)c5C)CC4)c3n2)cc1	-3.1	1	0.3	1	0	68*
Cn1c(CNc2nc3ccccc3n2C)nc2ccccc21	1.9	0.3	0.8	nt	70*	21
CCO[C@H]1OC(C(=O)NCc2nc3ccccc3[nH]2)=C[C@@H](c2ccc3c(c2)OCO3)[C@@H]1CCCO	0.22	nt	nt	nt	nt	nt
Cc1nn(-c2nc3ccccc3n2Cc2ccccc2)c2c1C(=O)CC(C)(C)C2	-5*	0.5	0.3	14	53*	66*
CC(C)(C)NC(=O)NC(=O)CSc1nnc(COc2ccccc2Cl)o1	-6*	0.6	1	7	39	-3
C=CCn1c(SCn2nnc3ccccc3c2=O)nnc1-c1ccc(F)cc1	0.68	0	0.8	nt	99*	24
CC1(CC(=O)O)C(=O)N=C2C=CC=CN21 (stereo unspecified)	0.8	nt	nt	-4	nt	nt
C=CCN1CCN(C(c2ccc(OC)c(OC)c2)c2nnnn2C(C)(C)C)CC1 (stereo unspecified)	0.87	1	1	nt	0	-3
Cn1c(=O)c2c(nc(-n3ccnc3)n2Cc2ccc([N+](=O)[O-])cc2)n(C)c1=O	-0.4	1	1.1	10	4	-8
CCCC1CCc2c(sc(NC(=O)OCC)c2C#N)C1 (stereo unspecified)	0.031	nt	nt	10	nt	nt
Cc1ccc(Nc2ncc3c(n2)CC(c2ccco2)CC3=O)c(C)c1 (stereo unspecified)	-2.7	0.7	0.3	5	34	67*
CNC(=O)c1cc(Nc2nnc(C)c3ccccc23)ccc1OC	-3.3	1.2	1	0	-24	1
COC(=O)Nc1nnc(Cc2ccc(OC)cc2)s1	1.3	0.6	0.7	2	43	28
O=C(COC(=O)c1ccc(NS(=O)(=O)c2ccc3c(c2)OCCO3)cc1)NCC1CCCO1 (stereo unspecified)	-0.0035	0.6	0.2	7	37	83*
COc1cc(C2c3c(oc4ccccc4c3=O)C(=O)N2Cc2ccco2)ccc1O (stereo unspecified)	1.4	0.6	0.6	-3	37	42
